The results in this text go back to ChEMBL document CHEMBL1156469 (2007).

Calls of active or inactive are those of the source. No cut-off for these calls is given here.

The test system of this experiment is Rattus norvegicus. The experiment can be described thus: Antiapoptotic activity against osteoblasts in ovariectomized Wistar rat at 0.1 mg/kg after 10 weeks. Also noted: dose 0.1 mg/kg. Format: functional, organism-based. An outline of the steps:
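After 10 weeks, lumbar vertebrae were removed. Apoptotic osteoblasts were detected by TUNEL staining (Klenow FragEL) in undecalcified, plastic-embedded sections. Values are means ± S.D.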

Turning to `C[C@]12CC[C@@H]3c4ccc(O)cc4CC[C@H]3[C@@H]1CC[C@@H]2O`, the outcome was Active.
